Hits are enriched below; roughly 4.8% of the tested compounds scored in any of these assays.
Jurkat NFkB inh – inhibitors of induced NF-kB luciferase reporter, primary screen, TCR NF-kB activation inhibitor project, cell-based, luminescence, uHTS | Jurkat, PMA/ionomycin-induced NF-kB luciferase reporter | inhibition, % at 4 µM | 0.53% of 330,000 active; in the data active = inhibition above about 50%
697 NFkB inh – inhibitors of PMA/ionomycin-induced NF-kB reporter, 697 cells, primary screen, B-cell NF-kB inhibitor project, cell-based, luminescence, uHTS | 697 B-cell NF-kB luciferase reporter, 16 h | inhibition, % at 4 µM | 0.33% of 330,000 active | AID 435022, 2010; in the data active = inhibition above about 35%
T cruzi repl – inhibitors of intracellular T. cruzi growth, primary screen, luminescence, NIH3T3 host cells; T. cruzi beta-gal in NIH3T3, 90 h; inhibition, % (concentration not given with the values); 1.4% of 300,000 active;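 active = mean inhibition across valid replicates above about 55%, limit read from the data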;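 note: signal also drops with host cell toxicity which is not excluded here; 0% = plate median of DMSO wells and 100% = zero luminescence signal; higher percent means less beta-gal luminescence so fewer parasites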
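Test system: β-gal T. cruzi (Tulahuen C4) inside NIH/3T3 cells / Quantity: 5,000 cells/well / Measured by: luminescence from GalScreen with 0.05% NP40, read after 60 min / Medium: DMEM plus 2% FBS / Measure: parasite load inhibition, % / Reagent: Tulahuen C4 trypomastigotes, 5000/well / Schedule: co-culture of at least 90 h after 3 h attachment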
GPR7 antag – GPR7 receptor antagonists, primary screen, cell-based, fluorescence, single concentration. GPR7-expressing cells, fluorescence antagonist assay. 1.1% of 290,000 active. Neuropeptides B/W receptor type 1 (Homo sapiens), P48145. inhibition, % at 4.4 µM; in the data active = inhibition above about 16%, passing the limit was not always enough;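 note: cells stimulated with the agonist NPW; 0% = agonist with vehicle and 100% = vehicle without agonist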
Target sequence (P48145 whole entry, looked up): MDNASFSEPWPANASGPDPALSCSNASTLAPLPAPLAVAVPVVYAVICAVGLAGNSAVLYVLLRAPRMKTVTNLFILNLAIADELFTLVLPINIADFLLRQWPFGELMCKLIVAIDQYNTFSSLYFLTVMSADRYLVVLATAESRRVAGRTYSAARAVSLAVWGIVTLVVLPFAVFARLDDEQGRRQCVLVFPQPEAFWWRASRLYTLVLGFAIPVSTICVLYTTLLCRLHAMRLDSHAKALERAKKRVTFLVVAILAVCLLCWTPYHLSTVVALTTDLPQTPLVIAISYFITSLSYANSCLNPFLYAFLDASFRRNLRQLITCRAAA
HSF1 activator – HSF-1 activators, primary screen, NIH3T3-HGL cells, MG132 stress, luminescence, single point; NIH3T3-HGL HSF-1 luciferase reporter, 8 h; 100% = twice DMSO control signal; activation, % at 9 µM; 1.7% of 300,000 active; AID 504408, 2011;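 active = mean replicate activation of at least 50% with a set share of replicates each reaching 50%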;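 note: 0% = median of the neutral control wells and 100% = twice that signal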
HSF1 inhib – HSF1 inhibitors in luciferase reporter cells, primary screen, cell-based, NIH3T3, luminescence; 0.77% of 300,000 active; activity change, negative = inhibition, % at 7.5 µM (by protocol); NIH3T3-HGL HSE-luciferase, MG132-induced, luminescence 8 h; active compounds read low;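 active = more than half of replicate wells show activity change below -50%, luminescence cut by over half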;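 note: luciferase reports HSF-1 transcriptional activity via heat shock element; 0% = median of DMSO wells and -100% = zero luminescence signal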
Active calls of the source: *.

NC(Cc1nc2ccccc2[nH]1)c1ccc(Cl)cc1 (stereo unspecified) was read as Jurkat NFkB inh -68.4, 697 NFkB inh -87.5, T cruzi repl -3.3, GPR7 antag -4.8, HSF1 activator 87.5* and HSF1 inhib 65.1.
For COc1ccc(CCNCc2ccc(SC)cc2)cc1 the results were Jurkat NFkB inh -5.5, 697 NFkB inh 4.1, T cruzi repl 60.5* and GPR7 antag -6.5.
CCCn1cc(CN2CCCC(C(=O)c3cccc(OC)c3)C2)c(C)n1 (stereo unspecified) was read as Jurkat NFkB inh 11.5, 697 NFkB inh -3.1, T cruzi repl 50.0, GPR7 antag -3.9, HSF1 activator 4.1 and HSF1 inhib -4.8.
CN1C(=O)C(=Cc2ccccc2OCc2ccccc2Cl)C(=O)N(C)C1=O was read as Jurkat NFkB inh -22.8, 697 NFkB inh -23.6, T cruzi repl -4.4, GPR7 antag 5.1, HSF1 activator -7.9 and HSF1 inhib -0.9.
`COc1ccc(CN2CCCC(C(=O)c3sccc3C)C2)cc1O` (stereo unspecified) gave Jurkat NFkB inh -6.3, 697 NFkB inh 16.8, T cruzi repl 38.2, GPR7 antag -0.2, HSF1 activator -3.4 and HSF1 inhib 6.1.
For Cc1cccn2c(=O)c3c(nc12)N1CCC(Cc2ccccc2)CC1C1(C3)C(=O)N(C)C(=O)N(C)C1=O (stereo unspecified) the results were Jurkat NFkB inh -14.1, 697 NFkB inh -17.7, T cruzi repl 34.9, GPR7 antag -11.8, HSF1 activator 56.4* and HSF1 inhib 10.4.
Screening O=C(CN1CCN(c2ccccc2F)CC1)Nc1cccnc1Cl returned Jurkat NFkB inh 5.2, 697 NFkB inh 2.6, T cruzi repl 5.7, GPR7 antag 2.3, HSF1 activator 0.6 and HSF1 inhib -7.2.
COc1ccccc1N1CCN(Cc2ccccc2Cl)CC1 was read as Jurkat NFkB inh 14.9, 697 NFkB inh 12.8, T cruzi repl 3.7, GPR7 antag -4.2, HSF1 activator -4.6 and HSF1 inhib -2.8.
`O=c1c2ccccc2nc(-c2ccc(-c3ccccc3)cc2)n1-c1ccncc1` gave Jurkat NFkB inh -18.2, 697 NFkB inh -5.2, T cruzi repl 83.9*, GPR7 antag 14.8, HSF1 activator -7.2 and HSF1 inhib -1.3.
CN1C(=O)C(=Cc2c(OCc3cnc(Cl)s3)ccc3ccccc23)C(=O)N(C)C1=O was read as Jurkat NFkB inh -18.3, 697 NFkB inh -17.5, T cruzi repl 3.3, GPR7 antag 10.2, HSF1 activator 60.9* and HSF1 inhib 54.0.
Screening Cc1cc(C)[n+](C2C3CC4CC(C3)CC2C4)o1 (stereo unspecified) returned Jurkat NFkB inh -14.3, 697 NFkB inh -6.7, T cruzi repl -36.5, GPR7 antag 1.1, HSF1 activator 1.9 and HSF1 inhib -7.6.
Screening CC(C)[C@H]1C(=O)O[C@H](C(C)C)C(=O)N(C)[C@@H](C(C)C)C(=O)O[C@H](C(C)C)C(=O)N(C)[C@@H](C(C)C)C(=O)O[C@H](C(C)C)C(=O)N1C returned Jurkat NFkB inh 9.8, 697 NFkB inh -31.9, T cruzi repl 55.2*, GPR7 antag -1.4, HSF1 activator -18.1 and HSF1 inhib -15.0.
For COC(=O)C1=C(c2ccc(OC)c(OC)c2)C[C@@H]2CC[C@H]1N2C(=O)NC1CC1 the results were Jurkat NFkB inh -16.8 and 697 NFkB inh 0.7.
`COc1cc(/C=C(/C)[N+](=O)[O-])ccc1OCc1ccccc1Cl` gave Jurkat NFkB inh -43.8, 697 NFkB inh -14.8, T cruzi repl 61.4*, GPR7 antag 1.9, HSF1 activator 127.8* and HSF1 inhib 116.7.
`c1ccc2c(CN3CCCCCCC3)c[nH]c2c1` gave Jurkat NFkB inh -6.4, 697 NFkB inh 6.1, T cruzi repl 69.6*, GPR7 antag -0.6, HSF1 activator -4.7 and HSF1 inhib -6.3.
For Cc1c(C(=O)c2cccc3ccccc23)c2cccc3c2n1[C@H](CN1CCOCC1)CO3 the results were Jurkat NFkB inh -11.4, 697 NFkB inh 9.6, T cruzi repl 72.3*, HSF1 activator -8.2 and HSF1 inhib -9.9.
`N#CC1=C(N)Oc2c(c(=O)sc3ccccc23)C1c1cccnc1` (stereo unspecified) gave Jurkat NFkB inh 8.6, 697 NFkB inh -32.6, T cruzi repl 76.8*, GPR7 antag 13.8, HSF1 activator 2.3 and HSF1 inhib -3.3.
Cc1cc(C)n(-c2ccc(NN=C(C#N)C#N)cc2)n1 was read as Jurkat NFkB inh 1.2, 697 NFkB inh -26.2, T cruzi repl 10.4, GPR7 antag 0.9, HSF1 activator -5.8 and HSF1 inhib -16.5.
For CN(C)CCc1nc2ccccc2c(=O)n1-c1ccccc1 the results were Jurkat NFkB inh -5.9, 697 NFkB inh -7.9, T cruzi repl 11.9, GPR7 antag -10.6, HSF1 activator 81.1* and HSF1 inhib 32.9.
`CCCn1c(C)c(C(=O)c2cccc3ccccc23)c2ccccc21` gave Jurkat NFkB inh 4.2 and 697 NFkB inh -11.4.
`CC(=O)Nc1cc(C(=O)N2CCC3(CC2)OCCO3)ccc1Sc1ccc(F)cc1` gave Jurkat NFkB inh 1.8, 697 NFkB inh 10.4 and GPR7 antag -13.6.
Screening Cn1c2ccccc2c2cnn(CC(=O)N3CCC4(CC3)OCCO4)c(=O)c21 returned Jurkat NFkB inh -9.9, 697 NFkB inh -9.1, T cruzi repl -10.3, GPR7 antag 4.1, HSF1 activator -63.9 and HSF1 inhib -56.1*.
Screening CCCn1ncc(CN2CCCC(C(=O)c3cccc(OC)c3)C2)c1C (stereo unspecified) returned Jurkat NFkB inh -18.1, 697 NFkB inh 10.4, T cruzi repl 68.0*, GPR7 antag 0.2, HSF1 activator -6.4 and HSF1 inhib 2.0.
`O=C1NS(=O)c2cc([N+](=O)[O-])cc([N+](=O)[O-])c21` (stereo unspecified) gave Jurkat NFkB inh 3.0, 697 NFkB inh 2.7, T cruzi repl 0.4, GPR7 antag -6.8, HSF1 activator -0.1 and HSF1 inhib 15.8.
Screening COC(=O)C1=C(c2cccc(C#N)c2)C[C@@H]2CC[C@H]1N2C(=O)N1CCC(O)CC1 returned Jurkat NFkB inh 9.3 and 697 NFkB inh 15.0.
`O=[N+]([O-])c1ccccc1CCl` gave Jurkat NFkB inh 0.4 and 697 NFkB inh 7.3.
